{"source": "ChEMBL document CHEMBL4665645", "about": "“Role of the NMDA Receptor in the Antitumor Activity of Chiral 1,4-Dioxane Ligands in MCF-7 and SKBR3 Breast Cancer Cells” (ACS Med Chem Lett, 2019)", "key": {"MCF7": {"test_system": "MCF7", "assay": "Cytotoxicity against human MCF7 cells assessed as reduction in cell viability after 48 hrs by SRB assay", "assay_type": "functional", "how_it_was_run": "(§1)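 Followed the NCI SRB protocol: cells exposed 48 h to a range of concentrations. GI50 is the concentration giving 50% net growth inhibition; TGI is 100% growth inhibition; LC50 kills 50% of initial cells. Mean ± SE of three separate experiments.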"}, "SK-BR-3": {"test_system": "SK-BR-3", "assay": "Cytotoxicity against human SK-BR-3 cells assessed as reduction in cell viability incubated for 48 hrs by SRB assay", "assay_type": "functional", "how_it_was_run": "as §1"}}}
{"smiles": "NC[C@@H]1COC[C@](c2ccccc2)(C2CCCCC2)O1", "note": "(relative stereo)", "values": [{"measurement": "GI50", "setting": "MCF7", "value": 89.7, "unit": "µM"}, {"measurement": "LC50 (concentration killing 50% of initial cells)", "setting": "MCF7", "value": 244, "unit": "µM"}, {"measurement": "TGI", "setting": "MCF7", "value": 148, "unit": "µM"}, {"measurement": "GI50", "setting": "SK-BR-3", "value": 25.8, "unit": "µM"}, {"measurement": "LC50 (concentration killing 50% of initial cells)", "setting": "SK-BR-3", "value": "> 300", "unit": "µM"}, {"measurement": "TGI", "setting": "SK-BR-3", "value": 180, "unit": "µM"}]}
{"smiles": "NCC1COCC(c2ccccc2)(c2ccccc2)O1", "note": "(racemic)", "values": [{"measurement": "GI50", "setting": "MCF7", "value": 74.4, "unit": "µM"}, {"measurement": "LC50 (concentration killing 50% of initial cells)", "setting": "MCF7", "value": 253, "unit": "µM"}, {"measurement": "TGI", "setting": "MCF7", "value": 137, "unit": "µM"}, {"measurement": "GI50", "setting": "SK-BR-3", "value": 31.2, "unit": "µM"}, {"measurement": "LC50 (concentration killing 50% of initial cells)", "setting": "SK-BR-3", "value": "> 300", "unit": "µM"}, {"measurement": "TGI", "setting": "SK-BR-3", "value": 200, "unit": "µM"}]}
{"smiles": "NC[C@H]1COC[C@](c2ccccc2)(C2CCCCC2)O1", "note": "(relative stereo)", "values": [{"measurement": "GI50", "setting": "MCF7", "value": 65.3, "unit": "µM"}, {"measurement": "LC50 (concentration killing 50% of initial cells)", "setting": "MCF7", "value": 176, "unit": "µM"}, {"measurement": "TGI", "setting": "MCF7", "value": 107, "unit": "µM"}, {"measurement": "GI50", "setting": "SK-BR-3", "value": 23.8, "unit": "µM"}, {"measurement": "LC50 (concentration killing 50% of initial cells)", "setting": "SK-BR-3", "value": "> 300", "unit": "µM"}, {"measurement": "TGI", "setting": "SK-BR-3", "value": 192, "unit": "µM"}]}
{"smiles": "C[C@]12N[C@H](Cc3ccccc31)c1ccccc12", "note": "[DIZOCILPINE]", "values": [{"measurement": "GI50", "setting": "MCF7", "value": "> 300", "unit": "µM"}, {"measurement": "TGI", "setting": "MCF7", "value": "> 300", "unit": "µM"}, {"measurement": "GI50", "setting": "SK-BR-3", "value": "> 300", "unit": "µM"}, {"measurement": "TGI", "setting": "SK-BR-3", "value": "> 300", "unit": "µM"}]}
